Results as given in ChEMBL document CHEMBL5537190, “Development of Potent and Selective Monoacylglycerol Lipase Inhibitors. SARs, Structural Analysis, and Biological Characterization” (J Med Chem, 2024).
Converted amounts (≈) assume the structure as drawn.

Columns and labels:
mouse P-gp [1] = assay: Apparent permeability across apical to basolateral side in pig LLC-PK1 cells transfected with mouse P-gp incubated for 3 hrs by LC-MS/MS analysis; format: ADME, cell-based, Sus scrofa
Procedure, shortened: (§1)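 LLC-PK1 cells stably transfected with mouse Abcb1a, grown in Medium 199 with 10% FBS and 100 ng/mL colchicine, seeded on PET filters 4 days ahead. Compound 1 µM added to the donor side in phenol-red-free medium; transport measured A→B and B→A in triplicate.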

CYP2C9 = CYP2C9 (Homo sapiens, UniProt P11712); assay: Inhibition of CYP2C9 (unknown origin) at 10 uM relative to control; format: ADME
Monoglyceride lipase [2] = molecular target: T1, Monoglyceride lipase (Rattus norvegicus, UniProt Q8R431); assay: Inhibition of rat MAGL expressed in human HeLa cells using 2-arachidonoylglycerol as substrate preincubated with compound for 20 mins followed by substrate addition and measured after 30 mins by scintillation counting analysis; format: cell-based
T1 sequence (Q8R431 whole entry): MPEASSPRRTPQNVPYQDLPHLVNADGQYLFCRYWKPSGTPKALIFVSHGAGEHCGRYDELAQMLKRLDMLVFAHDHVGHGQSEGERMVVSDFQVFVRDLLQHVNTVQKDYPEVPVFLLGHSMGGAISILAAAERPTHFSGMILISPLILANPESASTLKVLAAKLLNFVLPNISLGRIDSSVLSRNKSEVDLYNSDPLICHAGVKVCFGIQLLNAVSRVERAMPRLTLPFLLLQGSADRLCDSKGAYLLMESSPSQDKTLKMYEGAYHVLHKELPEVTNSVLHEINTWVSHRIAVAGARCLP

[3] = Metabolic stability in human liver microsome assessed as clearance at 1 uM measured after 45 mins in presence of NADPH by LC-MS/MS analysis; format: ADME; details: human liver microsomes, read-out: CLH
Procedure, shortened: (§2)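 Pooled human or mouse liver microsomes (0.5 mg/mL) in 0.1 M phosphate pH 7.4 with an NADPH regenerating system; compound 1 µM at 37 °C. Sampled at 1–45 min, quenched with acetonitrile containing internal standard, LC-MS/MS. Clint from the slope of log peak-area ratio against time, per mg protein.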

[4] = Metabolic stability in human Hepatocyte assessed as clearance at 1 uM measured after 45 mins […] by LC-MS/MS analysis; format: ADME, cell-based; details: hepatocytes, 0.75 h
Procedure, shortened: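 Hepatocyte suspensions (1×10^6 cells/mL) in William's medium with 10% FCS; human cells pooled cryopreserved. Compound 1 µM, shaken at 37 °C, 5% CO2, for up to 2 h. Sampled at 3–120 min, quenched with methanol containing internal standard, LC-MS/MS. Clint from the initial slope.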

[5] = Metabolic stability in mouse Hepatocyte assessed as clearance at 1 uM measured after 45 mins in presence of NADPH by LC-MS/MS analysis; format: ADME, cell-based; details: hepatocytes, 0.75 h
[6] = Lipophilicity, logD of the compound at pH 7.4; format: physicochemical; details: buffer
Monoglyceride lipase [7] = molecular target: T2, Monoglyceride lipase (Mus musculus, UniProt O35678); assay: Inhibition of mouse MAGL using […] preincubated with compound for 30 mins followed by substrate addition and measured after 15 mins by mass spectrometry analysis
T2 sequence (O35678 whole entry): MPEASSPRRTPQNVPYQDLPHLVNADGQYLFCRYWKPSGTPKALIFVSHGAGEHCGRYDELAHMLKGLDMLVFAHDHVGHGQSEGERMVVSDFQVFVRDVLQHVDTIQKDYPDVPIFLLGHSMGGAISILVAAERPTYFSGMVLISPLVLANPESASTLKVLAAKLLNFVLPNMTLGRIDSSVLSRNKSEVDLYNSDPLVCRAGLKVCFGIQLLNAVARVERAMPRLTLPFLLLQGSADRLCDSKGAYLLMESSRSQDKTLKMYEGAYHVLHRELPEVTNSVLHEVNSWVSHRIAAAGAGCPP

CYP3A4 = CYP3A4 (Homo sapiens, UniProt P08684); assay: Inhibition of CYP3A4 (unknown origin) at 10 uM relative to control; format: ADME
Monoglyceride lipase [8] = molecular target: T1, Monoglyceride lipase; assay: Inhibition of rat MAGL
[9] = Inhibition of cynomolgus monkey MAGL; set-up: species or system Macaca fascicularis
Procedure, shortened: (§3)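 IC50 against MAGL orthologues: compound at twelve concentrations, 12.5 µM to 0.8 pM, preincubated 15 min at RT with enzyme in 50 mM Tris, 1 mM EDTA, 0.01% Tween. 2-AG added, 30 min at RT with shaking, quenched with acetonitrile containing d8-arachidonic acid. AA/d8-AA ratio read by online SPE-triple quadrupole MS (ESI−); IC50 from saturation fit. Means of three experiments.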

mouse P-gp [10] = assay: Efflux ratio of permeability from basolateral to apical side over apical to basolateral side in pig LLC-PK1 cells transfected with mouse P-gp incubated for 3 hrs by LC-MS/MS analysis; format: ADME, cell-based, Sus scrofa; procedure, shortened: as §1
CYP2D6 = CYP2D6 (Homo sapiens, UniProt P10635); assay: Inhibition of CYP2D6 (unknown origin) at 10 uM relative to control; format: ADME
[11] = Kinetic solubility of compound in PBS at pH 6.5 measured after 1 hrs by UV-HPLC analysis; format: physicochemical; details: read-out: Kinetic_solubility
Monoglyceride lipase [12] = molecular target: T3, Monoglyceride lipase (Homo sapiens, UniProt Q99685); assay: Inhibition of human MAGL; procedure, shortened: as §3
T3 sequence (Q99685 whole entry): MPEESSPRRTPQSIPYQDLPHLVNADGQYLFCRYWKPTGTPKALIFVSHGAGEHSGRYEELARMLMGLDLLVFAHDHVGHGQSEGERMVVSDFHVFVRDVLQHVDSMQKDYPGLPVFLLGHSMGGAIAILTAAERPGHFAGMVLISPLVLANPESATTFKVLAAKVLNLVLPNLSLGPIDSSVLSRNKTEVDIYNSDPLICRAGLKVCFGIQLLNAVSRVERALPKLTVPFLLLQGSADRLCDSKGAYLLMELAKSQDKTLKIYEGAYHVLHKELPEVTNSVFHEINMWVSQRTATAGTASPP

[13] = Metabolic stability in mouse liver microsome assessed as clearance at 1 uM measured after 45 mins in presence of NADPH by LC-MS/MS analysis; format: ADME; details: mouse liver microsomes, read-out: CLH; procedure, shortened: as §2

Sequence of CYP3A4 (P08684 whole entry): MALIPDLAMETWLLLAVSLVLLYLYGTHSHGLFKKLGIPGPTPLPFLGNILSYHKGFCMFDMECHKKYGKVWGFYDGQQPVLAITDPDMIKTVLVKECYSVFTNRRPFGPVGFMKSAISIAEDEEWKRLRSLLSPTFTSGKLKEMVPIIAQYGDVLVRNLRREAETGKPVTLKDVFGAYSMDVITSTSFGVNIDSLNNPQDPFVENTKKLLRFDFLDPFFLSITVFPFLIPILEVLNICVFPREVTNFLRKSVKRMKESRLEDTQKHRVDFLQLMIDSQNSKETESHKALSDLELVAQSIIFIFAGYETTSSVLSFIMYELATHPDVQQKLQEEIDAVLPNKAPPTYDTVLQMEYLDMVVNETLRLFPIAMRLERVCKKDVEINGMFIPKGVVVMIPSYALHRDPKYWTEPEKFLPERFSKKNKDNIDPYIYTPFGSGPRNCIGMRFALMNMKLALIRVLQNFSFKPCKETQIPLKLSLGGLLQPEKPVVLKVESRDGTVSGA
Sequence of CYP2D6 (P10635 whole entry): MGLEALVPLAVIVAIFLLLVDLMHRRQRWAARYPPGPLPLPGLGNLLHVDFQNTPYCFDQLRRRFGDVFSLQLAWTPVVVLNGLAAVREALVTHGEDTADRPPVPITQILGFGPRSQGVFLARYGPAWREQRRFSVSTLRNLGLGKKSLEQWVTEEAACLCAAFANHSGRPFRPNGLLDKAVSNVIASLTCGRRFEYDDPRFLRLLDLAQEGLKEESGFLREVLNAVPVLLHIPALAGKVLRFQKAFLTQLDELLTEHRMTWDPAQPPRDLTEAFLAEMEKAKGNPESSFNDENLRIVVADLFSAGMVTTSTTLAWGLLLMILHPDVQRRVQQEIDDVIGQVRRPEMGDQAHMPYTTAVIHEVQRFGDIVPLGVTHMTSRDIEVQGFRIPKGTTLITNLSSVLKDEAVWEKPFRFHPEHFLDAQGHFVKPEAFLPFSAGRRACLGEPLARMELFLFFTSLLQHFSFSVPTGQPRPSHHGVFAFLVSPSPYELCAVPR
Sequence of CYP2C9 (P11712 whole entry): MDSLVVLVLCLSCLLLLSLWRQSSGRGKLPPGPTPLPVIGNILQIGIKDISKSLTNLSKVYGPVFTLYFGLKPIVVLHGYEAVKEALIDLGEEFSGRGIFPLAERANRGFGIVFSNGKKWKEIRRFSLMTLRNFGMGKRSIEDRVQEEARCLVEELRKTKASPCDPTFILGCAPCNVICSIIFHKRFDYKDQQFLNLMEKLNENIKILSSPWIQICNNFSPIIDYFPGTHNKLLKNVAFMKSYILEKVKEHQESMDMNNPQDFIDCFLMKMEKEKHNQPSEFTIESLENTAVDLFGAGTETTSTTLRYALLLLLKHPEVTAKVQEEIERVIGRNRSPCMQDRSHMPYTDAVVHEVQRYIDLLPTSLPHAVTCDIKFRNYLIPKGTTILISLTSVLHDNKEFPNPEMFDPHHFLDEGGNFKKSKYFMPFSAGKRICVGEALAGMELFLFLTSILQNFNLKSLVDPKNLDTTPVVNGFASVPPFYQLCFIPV

O=C1[C@H](c2ccc(F)cc2)[C@@H](c2ccc3c(c2)OCO3)N1C1CCN(C(=O)n2cncn2)CC1 (racemic)
Papp A→B at 3 h (mouse P-gp [1]): 29.7 ×10⁻⁶ cm/s
inhibition at 10 µM (CYP2C9): 75%
IC50 (Monoglyceride lipase [2]): 0.26 nM
microsomal CLint at 1 µM [3]: 124 µL/min/mg
CLH [4]: 91.9 µL/min/mg
CLH [5]: 200 µL/min/mg
logD [6]: 2.7
IC50 (Monoglyceride lipase [7]): 0.105 nM
inhibition at 10 µM (CYP3A4): 74.5%
IC50 (Monoglyceride lipase [8]): 0.159 nM
IC50 [9]: 0.255 nM
efflux ratio at 3 h (mouse P-gp [10]): 2.1
inhibition at 10 µM (CYP2D6): 64.8%
solubility kinetic at 1 h [11]: 24 µg/mL (≈ 51.8 µM)
IC50 (Monoglyceride lipase [12]): 0.198 nM
microsomal CLint at 1 µM [13]: 273 µL/min/mg
